Pyk2 oligo antag: antagonists of human Pyk2 oligomerization. Q293 cells, Pyk2 FERM NanoBiT luminescence; hits give low values. z-score (the deposit names both 25 µM and 10 µM). 0.83% of 99,000 active. Q14289. AID 1347419;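 active = Z-score of -3 or lower, scaled per plate to the spread of control and sample wells; inactive = z-score above -3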;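 note: negative z-score means lost luminescence so less FERM oligomerization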
H69AR growth 86K: blocks growth of human H69AR lung tumor cells | H69AR lung tumor viability, ATP luminescence, 72 h; hits give low values | viability, % at 10 µM | 6% of 85,000 active | AID 598;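 active = viability at or below 40%; inactive = viability above 40%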;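 note: multidrug resistant small cell line overexpressing MRP-1 efflux transporter; 100% = mean luminescence of untreated control wells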
HUVEC prolif 384: inhibitors of human endothelial cell proliferation | HUVEC proliferation, CellTiter-Glo luminescence, 72 h; hits give low values | viability, % at 10 µM (by protocol) | 1.1% of 86,000 active;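 active = viability at or below 30%; inactive = viability above 30%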;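 note: 100% = median luminescence of DMSO-only cell control wells on each plate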
Fibroblast inh: blocks proliferation of human lung fibroblasts. LL 47 human lung fibroblast viability, ATP luminescence; hits give low values. viability, % at 10 µM. 1.1% of 85,000 active;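 active = viability at or below 50% in the single dose screen; inactive = viability above 50%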;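 note: compound exposure lasted 72 h before the ATP readout; 100% = median luminescence of untreated cell-only wells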
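Benchmarks: Cell-only wells, no compound | Test system: LL 47 human lung fibroblasts, passage 12 or lower | Input: 1,150 cells/well | Measured by: CellTiter-Glo luminescence measuring cellular ATP | Medium: IMEM, 15% FBS supplement | Schedule: Overnight attachment after seeding, then 72 h compound exposure at 37 °C | Doses: Compound addition at 0.1% DMSO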
HCT116 PTEN-null: PTEN-deleted cell growth suppression. 1.2% of 140,000 active. HCT116 PTEN-null viability, CellTiter-Glo, 60 h; hits give low values. viability, % at 10 µM. AID 827;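 active = viability at or below a set limit, 4 SD under the median of all tested compounds, cut at about 3.7% in these data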;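 note: PTEN knockout HCT116 line with beta catenin targeted HCT116 as companion control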
bCat KO growth: beta-catenin-lacking colon tumor cell growth suppression | HCT116 beta-catenin knockout viability, CellTiter-Glo, 60 h; hits give low values | viability, % at 10 µM | 1.5% of 140,000 active;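 active = viability at or under a set limit, the compound median less 4 SD, cut at about 6% in these data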;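 note: 0% = Hyamine 1622 control at 20 µM and 100% = untreated cell control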
An asterisk follows results filed as active; nt = no result shown. Shown is part of a subset that was picked to be rich in hits.

SMILES | Pyk2 oligo antag | H69AR growth 86K | HUVEC prolif 384 | Fibroblast inh | HCT116 PTEN-null | bCat KO growth
COc1cccc(/C=N/Nc2snc(SC)c2C#N)c1O | nt | 20* | 61 | 68 | 26 | 22
Cc1ccnc2c(N3C(=O)C4C5c6ccccc6C(c6ccccc65)C4C3=O)cccc12 (configuration not stated) | -0.27 | nt | nt | nt | 70 | 64
Cc1ccc(C(=O)CC(=O)c2cccc(F)c2)c(O)c1 | -1.2 | nt | nt | nt | 40 | 49
COc1ccccc1N1CCN(C(=O)c2oc3ccccc3c2C)CC1 | -0.18 | 18* | 58 | 87 | nt | nt
Cc1ccc(NC(=O)C2CC(=O)N/C(=N/N=C/c3ccco3)S2)cc1C (configuration not stated) | nt | nt | nt | nt | 70 | 96
N#Cc1c(C(F)(F)F)cc(C2CC2)[nH]c1=O | nt | 103 | 95 | 102 | 104 | 101
CC(=O)c1cccc2c(O)c(C3=Nc4ccccc4C3=O)[nH]c12 | -0.35 | 1.5* | 36 | 61 | 35 | 38
CC(C)SC1=NC(C)(C)C=C(/C=C/c2c(Cl)cccc2Cl)N1 | -0.61 | 40 | 54 | 84 | 14 | 14
Cc1onc(-c2ccccc2)c1C(=O)N/N=C/c1ccc([N+](=O)[O-])s1 | nt | nt | nt | nt | 2.6* | 2.9*
O=c1[nH]c2cc3c(cc2cc1C(c1nnnn1Cc1ccccc1)N1CCCCCC1)OCCO3 (configuration not stated) | 0.14 | 2.1* | 69 | 30* | 99 | 93
COC(=O)c1ccc(NC(=O)CCN2CCN(Cc3ccccc3)CC2)cc1 | 0.6 | 89 | 98 | 99 | 99 | 86
CC(=O)c1nn(-c2cccc(Br)c2)cc1C(=O)c1ccc2ccccc2c1 | -0.05 | nt | nt | nt | 4 | 3.7*
Cc1cnc(C(=O)Nc2ccc(N3CCN(C(=O)OC(C)(C)C)CC3)cc2)cn1 | -2.7 | 28* | 72 | 60 | 12 | 16
CCOC(=O)Cn1c(-c2ccccc2)nc2ccccc2c1=O | 0.26 | nt | nt | nt | 78 | 84
COC(=O)c1c(NC(=O)CN2CCN(c3cccc(Cl)c3)CC2)sc(C)c1C | nt | nt | nt | nt | 90 | 86
CCOC(=O)c1c(NC(=O)COc2cccc3c2CCN(CC)C3=O)sc2c1CCC2 | nt | nt | nt | nt | 78 | 84
C=CCn1c(SCc2c(C)noc2C)nc2sc(C)c(C)c2c1=O | -1.1 | 20* | 52 | 68 | 26 | 26
CCN(CC)c1cc(C)c2cc(NC(=O)c3ccc(Br)o3)ccc2n1 | 0.66 | 58 | 28* | 90 | 9 | 12
Cc1ccc2c(c1)cc(CN(Cc1ccc3c(c1)OCO3)S(=O)(=O)c1ccccc1)c1nnnn12 | -1.2 | 31* | 95 | 56 | 99 | 81
CCOc1ccc(C(=O)c2cc([N+](=O)[O-])ccc2Cl)cc1 | -0.13 | nt | nt | nt | 68 | 71
COc1ccc(N(C(=O)CCl)C(C(=O)NCCc2ccccc2)c2cccs2)cc1 (configuration not stated) | nt | nt | nt | nt | 0.7* | 1.6*
COc1ccc2c(c1OC)C(=O)N1c3ccccc3C(=O)N(c3ccccc3)C21 (configuration not stated) | -0.25 | 1.0* | 68 | 93 | 59 | 52
CCCCc1c(C)c(C#N)c2nc3ccccc3n2c1Cl | nt | nt | nt | nt | 1.1* | 1.3*
CCCn1c(SCC(=O)Nc2sc(C)c(C)c2C(=O)OC)nc2c1c(=O)n(C)c(=O)n2C | nt | 66 | 80 | 94 | nt | nt
O=C(CN1CCN(S(=O)(=O)c2ccc(Cl)cc2)CC1)Nc1ccc2c(c1)OCCO2 | -0.64 | 67 | 88 | 104 | 98 | 93
SMILES | Pyk2 oligo antag | H69AR growth 86K | HUVEC prolif 384 | Fibroblast inh | HCT116 PTEN-null | bCat KO growth
CCN(CC)P1(=O)OC(c2cc(OC)c(OC)c(OC)c2)=Nc2c1c(C)nn2-c1ccccc1 (configuration not stated) | 3.7 | 28* | 89 | 83 | 101 | 93
O=C(CNC(=O)c1ccc(Cl)cc1)NCC(F)(F)F | nt | nt | nt | nt | 102 | 92
COc1ccc(-c2csc(NS(=O)(=O)c3ccc([N+](=O)[O-])cc3)n2)cc1 | nt | nt | nt | nt | 97 | 90
COc1cc(C(=O)OCC(=O)c2cc(C)n(C)c2C)cc(OC)c1OC | 0.14 | 24* | 64 | 67 | 35 | 29
Cc1cc(C(=O)CSc2n[nH]c(N)n2)c(C)n1-c1cc(F)ccc1F | 0.65 | 74 | 79 | 92 | 75 | 76
COc1cccc(-c2ccc(C#N)c(OC(=O)c3ccc(Cl)cc3)n2)c1 | 0.34 | 8.9* | 88 | 99 | 108 | 86
CC1CCCN(Cc2c(O)ccc3c(=O)c(-c4nc5ccccc5s4)c(N)oc23)C1 (configuration not stated) | -0.75 | nt | nt | nt | 0.9* | 1.0*
